# CXCR6 inh = blocks human CXCR6 beta-arrestin recruitment; CHO-K1 PathHunter CXCR6 beta-arrestin, luminescence; inhibition, % at 20 µM; actives 0.36% (n = 360,000); O00574; in the data active = inhibition above about 34%, passing the limit was not always enough;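 also: antagonist mode with CXCL16 agonist at 10 nM final; 0% = 10 nM CXCL16 with DMSO and 100% = unstimulated wells without agonist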
# Target sequence (O00574 whole entry, looked up): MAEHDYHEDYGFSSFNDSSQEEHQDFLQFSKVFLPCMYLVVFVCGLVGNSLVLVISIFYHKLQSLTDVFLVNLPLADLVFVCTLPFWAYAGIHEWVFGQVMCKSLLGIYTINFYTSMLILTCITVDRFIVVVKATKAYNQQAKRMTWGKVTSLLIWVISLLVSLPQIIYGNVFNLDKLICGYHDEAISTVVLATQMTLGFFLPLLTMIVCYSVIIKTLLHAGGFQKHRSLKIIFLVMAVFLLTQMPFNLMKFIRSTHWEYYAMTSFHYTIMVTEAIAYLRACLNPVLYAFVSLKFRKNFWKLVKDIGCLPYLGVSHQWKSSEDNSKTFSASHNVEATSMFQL
# m5-HT2A agonist = mouse HTR2A agonism via beta-arrestin recruitment; CHO-K1 mHTR2A beta-arrestin complementation, luminescence; percent of 30 µM serotonin response; actives 0.66% (n = 360,000); activation, % at 7.6 µM; P35363; AID 624169;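 active = activation above a run cutoff, the mean activation of all tested compounds plus 3 SD, cut at about 14% in these data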;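 also: 0% = plate median of compound wells and 100% = 30 µM serotonin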
# APJ agonist = APJ receptor agonism. CHO-K1 APJ PathHunter beta-arrestin, luminescence; 0% DMSO wells, 100% apelin. P35414. activation, % at 20 µM. actives 0.11% (n = 330,000);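 active = activation more than six SD over the plate average, tested at 20 µM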;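 also: 0% = DMSO alone and 100% = apelin-13 at 10 nM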
#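 Assay system: CHO-K1 APJ beta-arrestin complementation cell line / Compound: single test compound dose, 20 µM final, 1% DMSO / Times: overnight seeding, 90 min compound at 25 °C, 1 h detection / Technique: beta-gal luminescence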
# EBI2 block = EBI2 (human) antagonism. P32249. EBI2 beta-arrestin recruitment, luminescence, 7a,25-OHC stimulated. inhibition, % at 5 µM. actives 0.81% (n = 360,000); in the data active = inhibition above about 38%;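 also: enzyme fragment complementation signal reports receptor beta-arrestin coupling in cells; 0% = agonist plus DMSO wells and 100% = wells without agonist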
# CCR6 antagonist = blocks CCL20-driven beta-arrestin recruitment at human CCR6. P51684. CHO-K1 CCR6 PathHunter beta-arrestin, luminescence, CCL20-stimulated. inhibition, % at 20 µM. actives 0.49% (n = 340,000);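 active = compounds whose inhibition of the agonist-driven luminescence signal at 20 µM reaches about 50%, limit read from the data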;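 also: cells stimulated with CCL20 at 14 nM final; plate controls were DMSO with CCL20 for no effect and DMSO without agonist for full effect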
# Target sequence (P51684 whole entry, looked up): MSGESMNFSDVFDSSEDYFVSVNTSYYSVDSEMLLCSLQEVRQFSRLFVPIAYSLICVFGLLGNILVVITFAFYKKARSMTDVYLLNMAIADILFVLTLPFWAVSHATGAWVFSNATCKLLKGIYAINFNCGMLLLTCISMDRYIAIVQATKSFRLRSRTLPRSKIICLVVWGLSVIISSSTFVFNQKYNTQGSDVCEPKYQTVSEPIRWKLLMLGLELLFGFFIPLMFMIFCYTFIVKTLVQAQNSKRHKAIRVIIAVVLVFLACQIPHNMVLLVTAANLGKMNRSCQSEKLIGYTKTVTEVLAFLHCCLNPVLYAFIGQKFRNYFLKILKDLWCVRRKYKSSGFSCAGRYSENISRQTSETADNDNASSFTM
# APJ antagonist = blocks the human apelin receptor APJ; actives 0.32% (n = 330,000); CHO-K1 APJ beta-arrestin complementation, luminescence; AID 2521; inhibition, % at 20 µM;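 active = inhibition above about 40% at 20 µM, limit read from the data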;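 also: cells challenged with 10 nM apelin-13 agonist together with compound; plate controls were apelin-13 plus DMSO wells for no effect and DMSO wells lacking apelin-13 for full effect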
# CXCR6 antag conf = confirmation of human CXCR6 receptor antagonists | shares compounds with CXCR6 inh | CHO-K1 CXCR6 PathHunter beta-arrestin, luminescence | inhibition, % at 20 µM | actives 65% (n = 700) | AID 602409;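 active = mean inhibition over four retests above 40%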;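 also: receptor stimulated with 10 nM CXCL16 agonist; beta-galactosidase fragment complementation upon beta-arrestin recruitment to receptor; plate controls were CXCL16 plus DMSO for no effect and DMSO without CXCL16 for full effect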
# The depositor's hits bear a star; x = no result given. In the library only some 2.1% were active in any assay of this set; here they are far more common.
SMILES,CXCR6 inh,m5-HT2A agonist,APJ agonist,EBI2 block,CCR6 antagonist,APJ antagonist,CXCR6 antag conf
COc1ccc(N=C2C(=O)Nc3ccccc32)cc1,7.6,3.0,-10.6,15.8,33.5,33.1,x
Cc1cccc(CN2CCN(C3CN(Cc4cn(Cc5ccccc5)nn4)S(=O)(=O)C3)CC2)c1 (centres undefined),-0.7,1.6,x,-6.5,x,x,x
CCOc1ccc(CNc2ccc(N3CCN(Cc4ccccc4)CC3)cc2)cc1,101.5*,-8.2,8.1,5.2,14.8,-20.6,10.6
Cc1ccc(-c2nc(CN3CCCC(C(=O)N4CCOCC4)C3)c(C)o2)cc1 (centres undefined),4.1,6.6,-3.0,5.1,5.1,10.6,x
NC(=O)C1CCCN(C(=O)CCC(=O)c2cccs2)C1 (centres undefined),-3.1,1.2,0.8,6.5,4.5,9.5,x
O=C(CCc1nnc(CCCCc2ccccc2)o1)N1CCCC(O)C1 (centres undefined),-1.8,-5.3,0.4,1.1,10.0,-0.3,x
NNC(=S)Nc1ccc(C(F)(F)F)cc1Cl,47.0*,-1.7,1.2,-0.6,30.8,-11.9,6.5
CCC(C)N(CC(=O)Nc1cccc(C)c1C)C(=O)CCl (centres undefined),4.4,9.4,-2.2,2.7,5.4,7.6,x
CC(=O)Nc1ccc(S(=O)(=O)N2CCN(c3ccc(C(C)=O)cc3)CC2)cc1,-2.4,3.5,x,-1.7,x,x,x
CCCC(=O)OCCNc1cc(SCCC(=O)OC)c2nonc2c1[N+](=O)[O-],49.8*,-3.1,-4.4,-9.3,62.2*,20.0,63.1*
CC1(CN2CCCC2)CCC(NC(=O)C(c2ccccc2)c2ccccc2)C(C)(C)O1 (centres undefined),9.8,-4.7,x,0.8,x,x,x
O=S(=O)(c1ccc(Cl)cc1)N1CCN(Cc2ccc(O)c3ncccc23)CC1,-2.0,-2.1,0.7,26.8,-13.0,0.0,x
c1ccc(-c2nc(NCc3ccco3)c3ccccc3n2)nc1,42.8*,-5.9,-9.9,15.7,52.9*,35.1,32.1
COc1ccc(-c2csc(N3C(=O)CNC3=S)n2)cc1,42.9*,1.4,x,-9.5,60.2*,x,23.8
C=CCNc1nc(C(=O)OCC(=O)c2ccccc2)cs1,102.6*,5.2,-2.7,-10.7,0.4,-0.5,12.2
O=C(CSCc1ccc(Cl)cc1)N/N=C/c1ccco1,3.9,-0.4,-4.0,-2.5,-12.5,-6.8,x
O=[N+]([O-])c1cc(-c2ncccn2)c([N+](=O)[O-])s1,56.2*,-1.6,-1.6,10.5,84.8*,5.9,73.2*
CC(=O)OCCNc1cc(Sc2nc3ccccc3[nH]2)c2nonc2c1[N+](=O)[O-],96.0*,-5.5,x,59.4*,103.0*,x,104.9*
C=C1C(=O)C23C(O)C1CCC2C12CCCC(C)(COC(C)=O)C1C(O)C3(O)OC2 (centres undefined),75.8*,-8.6,x,76.7*,102.6*,x,95.0*
O=S(=O)(c1ccc2nc(N3CCN(c4ccc(F)cc4)CC3)ccc2c1)N1CCCCC1,5.2,-1.1,-7.0,19.1,13.2,13.2,x
COc1ccc(C(=O)C2CCCN(C(=O)c3cccc(Cl)c3F)C2)cc1OC (centres undefined),-15.2,3.6,1.3,-2.0,13.8,16.7,x
CCc1nc2c(OCCC3CCCCC3)cccn2c1N(C)C(=O)c1cccs1,47.1*,-12.1,x,28.6,x,x,38.5
O=C(CCCN1C(=O)c2ccccc2C1=O)Nc1ccccc1C(=O)N1CCOCC1,65.6*,-2.4,0.9,-4.8,33.7,10.7,10.2
O=C(CSc1cccc2cccnc12)N1CCCC1,51.8*,-6.5,-6.7,31.2,70.3*,26.9,69.4*
CC(C)N(C)S(=O)(=O)c1ccc(NC(=O)C2=COCCO2)cc1,-0.2,1.1,-1.2,-4.5,9.5,-9.6,x
SMILES,CXCR6 inh,m5-HT2A agonist,APJ agonist,EBI2 block,CCR6 antagonist,APJ antagonist,CXCR6 antag conf
COc1cccc(C(C(=O)NC(C)(C)C)N(C(=O)CCC(=O)Nc2cc(C)on2)C(C)C)c1OC (centres undefined),46.9*,-0.6,-2.5,-0.3,-5.7,3.8,7.3
N#CC(=C1CCCC1)c1nc(-c2ccccc2)cs1,4.4,-2.1,0.2,40.1,1.5,-14.6,x
CN(C(=S)NC(=O)c1ccc(Cl)cc1)C1CCCCC1,29.0,0.3,4.2,9.8,28.5,30.9,x
Cc1cc(OC(=O)Cc2cccc3ccccc23)c([N+](=O)[O-])c(=O)[nH]1,39.3*,-1.6,-5.1,-13.3,-9.2,4.9,-2.3
Cc1cccc(CS(=O)(=O)c2ncc(Cl)c(C(=O)NCc3ccc4c(c3)OCO4)n2)c1,57.1*,-9.7,-4.8,16.7,48.3,-10.8,44.2*
CCn1nccc1C(=O)Nc1nc2ccccc2n1CCN1CCCCC1,63.8*,-2.8,1.2,-1.9,54.4*,18.1,47.7*
Cc1cc(C)n2nc(SCC(=O)NC(=O)c3ccccc3)nc2n1,-2.5,2.2,-4.2,3.6,2.5,8.3,x
CC(OC(=O)c1nc(-c2ccccc2)n(-c2ccccc2)n1)C(=O)Nc1cc(Cl)cc(Cl)c1 (centres undefined),47.1*,-3.5,-1.2,2.9,8.8,1.2,13.4
COC(=O)C[C@@H]1CC[C@H](NC(=O)c2ccccc2)[C@@H](CO)O1,x,0.9,x,-8.0,x,x,x
O=c1[nH]c(SCc2ccc(Cl)cc2)nc2ccccc12,82.5*,-1.0,-2.5,-3.1,-9.1,19.4,15.0
CCOC(=O)CS(=O)(=O)c1nc(-c2ccccc2)cc(C(F)(F)F)n1,51.1*,-10.2,-4.3,20.2,23.2,29.9,43.8*
CCOC(=O)Cc1c(C)nc2c(-c3cccc(Br)c3)c[nH]n2c1=O,35.7*,-3.9,-2.1,4.8,19.4,19.3,12.4
CCOc1ncccc1C(=O)Nc1ccc2c(c1)OCCCO2,3.0,10.2,-7.4,-1.6,16.9,7.1,x
Cc1ccc(/C=C/c2ccc3cccc(O)c3n2)s1,36.2*,-10.1,0.9,0.0,52.1*,-22.5,38.2
COc1ccc(NC(=O)C[C@H]2C(=O)N(c3ccc(Br)cc3)C[C@@H]2c2ccc(OC)cc2)cc1,8.8,-1.7,x,27.1,x,x,x
O=C(Nc1nc(-c2ccccc2)c(-c2ccccc2)o1)c1ccc(F)cc1,41.1*,-12.3,-3.5,5.1,x,16.4,27.4
COc1ccccc1C(=O)Nc1ccc(Br)cc1C,-0.3,3.9,-2.3,8.4,-11.5,1.1,x
O=c1ccc2ccccc2c2ccccc12,31.1*,-0.8,x,-39.7,x,x,31.4
COc1ccc(-c2c(C(=O)c3ccccc3)[nH]c(N)c2C(=O)c2ccccc2)cc1OC,41.5*,-15.2,x,3.1,x,x,41.2*
